Results taken from ChEMBL document CHEMBL1128580, “Synthesis and antibacterial activity of some novel 1-substituted 1,4-dihydro-4-oxo-7-pyridinyl-3-quinolinecarboxylic acids. Potent antistaphylococcal agents” (1995).
In brackets after ≈: the same amount, converted by molar mass.

Key:
Assay type in all cases: functional
Pseudomonas aeruginosa = assay: Minimum Inhibitory concentration measured against Pseudomonas aeruginosa ATCC 27853
How it was run: (§1)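 Broth microdilution on cultures kept as frozen stock, grown in Mueller Hinton II medium for 18–24 h at 37 °C. Suspension adjusted to absorbance 0.1 at 650 nm and diluted 1:10 in medium to give the inoculum. Final density 10⁵ cells/mL; plates incubated 24 h at 37 °C.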

Streptococcus pyogenes = assay: Minimum Inhibitory concentration measured against Streptococcus pyogenes ATCC 6301
How it was run: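 ATCC 6301 was grown in brain heart infusion broth with 10% heat-inactivated horse serum for 18–24 h at 37 °C. Suspension brought to absorbance 0.1 at 650 nm, then diluted 1:10 in the same medium. Broth microdilution at a final 10⁵ cells/mL, incubated 24 h at 37 °C.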

Enterococcus faecalis = assay: Minimum Inhibitory concentration measured against Streptococcus faecalis ATCC 29212; how it was run: as §1
Bacteroides fragilis = assay: Minimum Inhibitory concentration measured against Bacteroides fragilis ATCC 25285
How it was run: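 Anaerobic broth microdilution. Grown in brain heart infusion broth with 5 µg/mL hemin and 0.5 µg/mL vitamin K for 48 h at 37 °C under 5% CO₂, 10% H₂, 85% N₂. Adjusted to absorbance 0.1 at 650 nm and diluted 1:10. Final 10⁵ cells/mL; plates incubated anaerobically for 48 h at 37 °C.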

Escherichia coli = assay: Minimum Inhibitory concentration measured against Escherichia coli ATCC 1-25922; how it was run: as §1
Staphylococcus aureus = assay: Minimum Inhibitory concentration measured against Staphylococcus aureus ATCC 29213; how it was run: as §1

SMILES | MIC (Pseudomonas aeruginosa) [µg/mL] | MIC (Streptococcus pyogenes) [µg/mL] | MIC (Enterococcus faecalis) [µg/mL] | MIC (Bacteroides fragilis) [µg/mL] | MIC (Escherichia coli) [µg/mL] | MIC (Staphylococcus aureus) [µg/mL]
Cc1cc(-c2ccc3c(=O)c(C(=O)O)cn(C4CC4)c3c2)cc(C)n1 | > 4 | 0.5 (≈ 1.5 µM) | 0.5 (≈ 1.5 µM) | > 4 | 0.25 (≈ 0.748 µM) | 0.06 (≈ 0.179 µM)
CCc1cc(-c2cc3c(cc2F)c(=O)c(C(=O)O)cn3C2CC2)ccn1 | 4 (≈ 11.4 µM) | 0.25 (≈ 0.709 µM) | 0.25 (≈ 0.709 µM) | 1 (≈ 2.84 µM) | 0.125 (≈ 0.355 µM) | 0.03 (≈ 0.0851 µM)
O=C(O)c1cn(C2CC2)c2cc(-c3ccncc3)c(F)cc2c1=O | 2 (≈ 6.17 µM) | 0.25 (≈ 0.771 µM) | 0.5 (≈ 1.54 µM) | 1 (≈ 3.08 µM) | 0.03 (≈ 0.0925 µM) | 0.06 (≈ 0.185 µM)
CCn1cc(C(=O)O)c(=O)c2cc(F)c(-c3ccncc3)cc21 | 2 (≈ 6.4 µM) | 2 (≈ 6.4 µM) | 1 (≈ 3.2 µM) | 16 (≈ 51.2 µM) | 0.125 (≈ 0.4 µM) | 0.25 (≈ 0.801 µM)
Cc1cc(-c2cc3c(cc2F)c(=O)c(C(=O)O)cn3C2CC2)cc(CN(C)C)n1 | 8 (≈ 20.2 µM) | 0.5 (≈ 1.26 µM) | 0.5 (≈ 1.26 µM) | 2 (≈ 5.06 µM) | 0.06 (≈ 0.152 µM) | 0.06 (≈ 0.152 µM)
Cc1cc(-c2cc3c(cc2F)c(=O)c(C(=O)O)cn3C(C)(C)C)cc(C)n1 | > 4 | 0.125 (≈ 0.339 µM) | 0.25 (≈ 0.679 µM) | 1 (≈ 2.71 µM) | 0.25 (≈ 0.679 µM) | 0.03 (≈ 0.0814 µM)
Cc1cc(-c2cc3c(cc2F)c(=O)c(C(=O)O)cn3C2CC2)cc(C)n1 | 2 (≈ 5.68 µM) | 0.03 (≈ 0.0851 µM) | 0.06 (≈ 0.17 µM) | 0.5 (≈ 1.42 µM) | 0.03 (≈ 0.0851 µM) | 0.008 (≈ 0.0227 µM)
Cc1cc(-c2cc3c(cc2F)c(=O)c(C(=O)O)cn3C2CC2)ccn1 | 2 (≈ 5.91 µM) | 0.06 (≈ 0.177 µM) | 0.06 (≈ 0.177 µM) | 0.5 (≈ 1.48 µM) | 0.03 (≈ 0.0887 µM) | 0.016 (≈ 0.0473 µM)
COCc1cc(-c2cc3c(cc2F)c(=O)c(C(=O)O)cn3C2CC2)cc(C)n1 | 8 (≈ 20.9 µM) | 0.125 (≈ 0.327 µM) | 0.125 (≈ 0.327 µM) | 1 (≈ 2.62 µM) | 0.25 (≈ 0.654 µM) | 0.03 (≈ 0.0785 µM)
Cc1cc(-c2nc3c(cc2F)c(=O)c(C(=O)O)cn3C2CC2)cc(C)n1 | 8 (≈ 22.6 µM) | 0.25 (≈ 0.708 µM) | 0.125 (≈ 0.354 µM) | 2 (≈ 5.66 µM) | 0.125 (≈ 0.354 µM) | 0.03 (≈ 0.0849 µM)
O=C(O)c1cn(C2CC2)c2cc(-c3cccnc3)c(F)cc2c1=O | 1 (≈ 3.08 µM) | 0.125 (≈ 0.385 µM) | 0.25 (≈ 0.771 µM) | 0.5 (≈ 1.54 µM) | 0.008 (≈ 0.0247 µM) | 0.016 (≈ 0.0493 µM)
CNCc1cc(-c2cc3c(cc2F)c(=O)c(C(=O)O)cn3C2CC2)cc(C)n1 | 1 (≈ 2.62 µM) | 0.25 (≈ 0.655 µM) | 0.2 (≈ 0.524 µM) | 2 (≈ 5.24 µM) | 0.016 (≈ 0.0419 µM) | 0.125 (≈ 0.328 µM)
CNn1cc(C(=O)O)c(=O)c2cc(F)c(-c3cc(C)nc(C)c3)cc21 | > 4 | 1 (≈ 2.93 µM) | 0.5 (≈ 1.46 µM) | > 4 | 0.25 (≈ 0.732 µM) | 0.06 (≈ 0.176 µM)
Cc1cc(-c2ccc3c(=O)c(C(=O)O)cn(C4CC4)c3c2F)cc(C)n1 |  |  |  |  | 0.06 (≈ 0.17 µM) | 0.008 (≈ 0.0227 µM)
Cc1cc(-c2c(F)c(F)c3c(=O)c(C(=O)O)cn(C4CC4)c3c2F)cc(C)n1 | 8 (≈ 20.6 µM) | 0.03 (≈ 0.0773 µM) | 0.06 (≈ 0.155 µM) | 0.5 (≈ 1.29 µM) | 0.13 (≈ 0.335 µM) | 0.008 (≈ 0.0206 µM)
CCn1cc(C(=O)O)c(=O)c2cc(F)c(-c3cc(C)nc(C)c3)cc21 | 4 (≈ 11.8 µM) | 0.25 (≈ 0.735 µM) | 0.25 (≈ 0.735 µM) | 2 (≈ 5.88 µM) | 0.06 (≈ 0.176 µM) | 0.03 (≈ 0.0881 µM)
Cc1ccc(-c2cc3c(cc2F)c(=O)c(C(=O)O)cn3C2CC2)c(C)n1 | > 16 | 8 (≈ 22.7 µM) | 4 (≈ 11.4 µM) | 4 (≈ 11.4 µM) | 0.5 (≈ 1.42 µM) | 1 (≈ 2.84 µM)
Cc1cc(-c2cc3c(cc2F)c(=O)c(C(=O)O)cn3C2CC2)c(C)c(C)n1 | 8 (≈ 21.8 µM) | 0.25 (≈ 0.682 µM) | 0.5 (≈ 1.36 µM) | 4 (≈ 10.9 µM) | 0.125 (≈ 0.341 µM) | 0.06 (≈ 0.164 µM)
Cc1cc(-c2cc3c(cc2F)c(=O)c(C(=O)O)cn3C2CC2)cc(CO)n1 | 4 (≈ 10.9 µM) | 0.06 (≈ 0.163 µM) | 0.125 (≈ 0.339 µM) | 1 (≈ 2.71 µM) | 0.06 (≈ 0.163 µM) | 0.03 (≈ 0.0814 µM)
Cc1ccc(-c2cc3c(cc2F)c(=O)c(C(=O)O)cn3C2CC2)cn1 | 2 (≈ 5.91 µM) | 0.25 (≈ 0.739 µM) | 0.25 (≈ 0.739 µM) | 0.25 (≈ 0.739 µM) | 0.03 (≈ 0.0887 µM) | 0.03 (≈ 0.0887 µM)
Cc1cc(-c2cc3c(cc2F)c(=O)c(C(=O)O)cn3-c2ccc(F)cc2)cc(C)n1 | 4 (≈ 9.84 µM) | 1 (≈ 2.46 µM) | 1 (≈ 2.46 µM) | 1 (≈ 2.46 µM) | 0.125 (≈ 0.308 µM) | 0.125 (≈ 0.308 µM)
CCNCc1cc(-c2cc3c(cc2F)c(=O)c(C(=O)O)cn3C2CC2)cc(C)n1 | 8 (≈ 20.2 µM) | 0.5 (≈ 1.26 µM) | 2 (≈ 5.06 µM) | 8 (≈ 20.2 µM) | 0.06 (≈ 0.152 µM) | 0.5 (≈ 1.26 µM)
Cc1cncc(-c2cc3c(cc2F)c(=O)c(C(=O)O)cn3C2CC2)c1 | 2 (≈ 5.91 µM) | 0.06 (≈ 0.177 µM) | 0.125 (≈ 0.369 µM) | 0.25 (≈ 0.739 µM) | 0.06 (≈ 0.177 µM) | 0.016 (≈ 0.0473 µM)
O=C(O)c1cn(C2CC2)c2cc(N3CCNCC3)c(F)cc2c1=O [CIPROFLOXACIN] |  | 0.25 (≈ 0.754 µM) | 0.5 (≈ 1.51 µM) | 2 (≈ 6.04 µM) |  | 0.25 (≈ 0.754 µM)
CCn1cc(C(=O)O)c(=O)c2ccc(-c3cc(C)nc(C)c3)cc21 [DIMETHYLROSOXACIN] | 2 (≈ 6.2 µM) | 32 (≈ 99.3 µM) | 1 (≈ 3.1 µM) | 16 (≈ 49.6 µM) | 0.25 (≈ 0.776 µM) | 0.25 (≈ 0.776 µM)
CCn1cc(C(=O)O)c(=O)c2cc(F)c(N3CCNCC3)cc21 [NORFLOXACIN] | 2 (≈ 6.26 µM) | 4 (≈ 12.5 µM) | 4 (≈ 12.5 µM) | 8 (≈ 25.1 µM) | 0.125 (≈ 0.391 µM) | 2 (≈ 6.26 µM)
CCn1cc(C(=O)O)c(=O)c2ccc(-c3ccncc3)cc21 [ROSOXACIN] | 16 (≈ 54.4 µM) | 16 (≈ 54.4 µM) | 16 (≈ 54.4 µM) | 8 (≈ 27.2 µM) | 0.125 (≈ 0.425 µM) | 0.5 (≈ 1.7 µM)
Cc1cc(-c2c(F)cc3c(=O)c(C(=O)O)cn(C4CC4)c3c2F)cc(C)n1 [WIN-57294] | 4 (≈ 10.8 µM) | 0.016 (≈ 0.0432 µM) | 0.06 (≈ 0.162 µM) | 0.125 (≈ 0.338 µM) | 0.06 (≈ 0.162 µM) | 0.008 (≈ 0.0216 µM)
